Test results taken from ChEMBL document CHEMBL1131058, “Studies on quinazolines and 1,2,4-benzothiadiazine 1,1-dioxides. 8.1, 2 synthesis and pharmacological evaluation of tricyclic fused quinazolines and 1,2,4-benzothiadiazine 1,1-dioxides as potential alpha1-adrenoceptor antagonists” (J Med Chem, 1998).

Assays:
Sigma 2 receptor [1] = assay: (§1) Binding affinity towards Sigma 2 receptor using [3H]ifenprodil in rat brain; type: tissue-based; settings: concentration not given here
Procedure, shortened: (§2)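 Radioligand competition binding was done by an outside contract lab (Pan Lab). Inhibition constants (Ki) were derived from displacement of the stated tritiated ligand. Each compound was tested at 10 µM. Where inhibition at that concentration stayed below 50%, no Ki was reported.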

[2] = target: T1, Alpha-1B adrenergic receptor (Rattus norvegicus, UniProt P15823); assay: Displacement of [3H]prazosin from Alpha-1B adrenergic receptor of rat liver membrane
T1 sequence (P15823 whole entry): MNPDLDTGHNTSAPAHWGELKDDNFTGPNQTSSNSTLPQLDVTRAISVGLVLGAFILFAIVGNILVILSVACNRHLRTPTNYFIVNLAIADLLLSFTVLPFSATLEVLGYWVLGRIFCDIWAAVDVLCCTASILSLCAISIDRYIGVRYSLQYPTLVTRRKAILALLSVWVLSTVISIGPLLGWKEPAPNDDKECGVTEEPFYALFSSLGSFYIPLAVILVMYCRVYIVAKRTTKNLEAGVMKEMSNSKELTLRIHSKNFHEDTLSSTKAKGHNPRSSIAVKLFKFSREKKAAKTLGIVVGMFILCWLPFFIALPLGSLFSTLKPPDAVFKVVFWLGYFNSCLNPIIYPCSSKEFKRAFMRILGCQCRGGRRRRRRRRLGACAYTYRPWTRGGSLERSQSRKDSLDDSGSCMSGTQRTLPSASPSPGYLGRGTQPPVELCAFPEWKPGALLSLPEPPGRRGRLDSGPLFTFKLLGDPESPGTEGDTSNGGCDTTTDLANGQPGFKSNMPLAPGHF
Procedure, shortened: (§3)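 Triplicate competition binding against 0.2-0.25 nM [³H]prazosin in Tris buffer pH 7.4, 30 min at room temperature. Competitor range 0.1-200 nM. Nonspecific binding defined with 10 µM phentolamine. Reaction stopped by GF/B filtration with two cold Tris washes. Membrane protein 300-400 µg per assay. Ki calculated from the data; mean ± SEM of 3-6 experiments.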

Histamine H1 receptor = Histamine H1 receptor (Cavia porcellus, UniProt P31389); assay: Compound is evaluated for binding affinity towards Histamine H1 receptor using [3H]pyrilamine in guinea pig lung; type: tissue-based
Procedure, shortened: (§4)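 Contract radioligand competition binding. Sources: 5-HT1 and 5-HT1A in rat brain cortex; 5-HT2 and σ2 in rat brain; σ in guinea pig brain; D2, rhD2 and rhD3 in CHO cells with [³H]spiperone; H1 in guinea pig lung with [³H]pyrilamine. Inhibition constants reported; no constant given where inhibition at 10 µM was below 50%.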

[3] = target: Serotonin 2 (5-HT2) receptor (Rattus norvegicus, UniProt P30994+P08909+P14842); assay: Compound is evaluated for binding affinity towards 5-hydroxytryptamine 2 receptor using [3H]ketanserin in rat brain; type: tissue-based; procedure, shortened: as §4
D(3) dopamine receptor [4] = target: T2, D(3) dopamine receptor (Homo sapiens, UniProt P35462); assay: Compound is evaluated for binding affinity towards recombinant human Dopamine receptor D3 using [3H]spiperone in CHO cells; type: cell-based; procedure, shortened: as §4
[5] = target: Serotonin 1 (5-HT1) receptor (Rattus norvegicus) (UniProt P28564+P30940+P19327+P28565); assay: Compound is evaluated for binding affinity towards 5-hydroxytryptamine 1 receptor using [3H]5-HT in rat brain cortex at 10 uM; type: tissue-based; procedure, shortened: as §2
[6] = target: Sodium channel alpha subunits; brain (Types I, II, III) (Rattus norvegicus) (UniProt P04775+P04774+P08104); assay: Displacement of [3H]batrachotoxin from rat brain sodium channel at 10 uM; type: tissue-based; procedure, shortened: as §2
[7] = Selectivity ratio for binding affinity towards alpha2 and alpha-1 adrenoceptors
Procedure, shortened: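 Ratio of α2 Ki ([³H]clonidine binding) to α1 Ki ([³H]prazosin binding), both measured in rat cortical membrane competition assays.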

[8] = target: T3, Alpha-1A adrenergic receptor (Rattus norvegicus, UniProt P43140); assay: Displacement of [3H]prazosin from Alpha-1A adrenergic receptor of rat submaxillary gland membranes; type: cell membranes, Membrane; procedure, shortened: as §3
T3 sequence (P43140 whole entry): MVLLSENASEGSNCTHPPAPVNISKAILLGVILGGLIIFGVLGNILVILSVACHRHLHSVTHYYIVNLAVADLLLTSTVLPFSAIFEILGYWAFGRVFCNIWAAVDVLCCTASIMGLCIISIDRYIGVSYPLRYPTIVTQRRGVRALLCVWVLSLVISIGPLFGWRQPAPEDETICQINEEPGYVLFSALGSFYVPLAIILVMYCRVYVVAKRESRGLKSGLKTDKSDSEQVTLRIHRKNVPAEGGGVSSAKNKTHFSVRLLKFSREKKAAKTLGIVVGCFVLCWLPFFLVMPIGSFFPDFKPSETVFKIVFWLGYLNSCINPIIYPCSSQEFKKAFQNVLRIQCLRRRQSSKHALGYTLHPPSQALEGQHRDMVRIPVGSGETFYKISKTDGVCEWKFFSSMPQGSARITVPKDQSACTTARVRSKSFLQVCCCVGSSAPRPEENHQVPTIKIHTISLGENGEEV

[9] = target: Alpha-2B adrenergic receptor (Homo sapiens) (UniProt P18089); assay: Compound is evaluated for binding affinity towards Alpha-2B adrenergic receptor using [3H]yohimbine at 10 uM
[10] = target: Alpha-2A adrenergic receptor (Homo sapiens) (UniProt P08913); assay: Compound is evaluated for binding affinity towards Alpha-2A adrenergic receptor using [3H]MK912 at 10 uM
D(2) dopamine receptor [11] = target: T4, D(2) dopamine receptor (Homo sapiens, UniProt P14416); assay: Compound is evaluated for binding affinity towards Dopamine receptor D2 using [3H]spiperone in CHO cells; type: cell-based; procedure, shortened: as §4
[12] = target: T5, 5-hydroxytryptamine receptor 1A (Rattus norvegicus, UniProt P19327); assay: Compound is evaluated for binding affinity towards 5-hydroxytryptamine 1A receptor using [3H]-8-OH- -DPAT in rat brain cortex; type: tissue-based; procedure, shortened: as §4
T5 sequence (P19327 whole entry): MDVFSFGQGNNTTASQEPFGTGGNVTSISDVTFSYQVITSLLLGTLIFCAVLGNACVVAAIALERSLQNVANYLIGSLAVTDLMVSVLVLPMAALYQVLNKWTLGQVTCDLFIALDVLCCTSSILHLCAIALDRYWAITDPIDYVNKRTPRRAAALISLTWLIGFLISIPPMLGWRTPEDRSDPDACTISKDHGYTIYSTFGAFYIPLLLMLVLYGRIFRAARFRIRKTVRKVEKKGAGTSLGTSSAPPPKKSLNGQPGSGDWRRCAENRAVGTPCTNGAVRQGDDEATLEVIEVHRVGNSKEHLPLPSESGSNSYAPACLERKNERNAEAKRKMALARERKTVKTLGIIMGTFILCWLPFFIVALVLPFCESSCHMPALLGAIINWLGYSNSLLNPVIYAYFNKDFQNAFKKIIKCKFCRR

D(2) dopamine receptor [13] = target: T4, D(2) dopamine receptor; assay: Compound is evaluated for binding affinity towards recombinant human Dopamine receptor D2 using [3H]spiperone in CHO cells; type: cell-based; procedure, shortened: as §4
D(3) dopamine receptor [14] = target: T2, D(3) dopamine receptor; assay: Compound is evaluated for binding affinity towards recombinant human Dopamine receptor D3 using [3H]spiperone in CHO cells at 10 uM; type: cell-based
Procedure, shortened: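 Single-concentration screen at 10 µM in contract radioligand binding assays. Records whether inhibition of specific radioligand binding stayed below 50%.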

[15] = target: T6, Alpha-2A adrenergic receptor (Homo sapiens, UniProt P08913); assay: Compound is evaluated for binding affinity towards Alpha-2A adrenergic receptor using [3H]MK912
T6 sequence (P08913 whole entry): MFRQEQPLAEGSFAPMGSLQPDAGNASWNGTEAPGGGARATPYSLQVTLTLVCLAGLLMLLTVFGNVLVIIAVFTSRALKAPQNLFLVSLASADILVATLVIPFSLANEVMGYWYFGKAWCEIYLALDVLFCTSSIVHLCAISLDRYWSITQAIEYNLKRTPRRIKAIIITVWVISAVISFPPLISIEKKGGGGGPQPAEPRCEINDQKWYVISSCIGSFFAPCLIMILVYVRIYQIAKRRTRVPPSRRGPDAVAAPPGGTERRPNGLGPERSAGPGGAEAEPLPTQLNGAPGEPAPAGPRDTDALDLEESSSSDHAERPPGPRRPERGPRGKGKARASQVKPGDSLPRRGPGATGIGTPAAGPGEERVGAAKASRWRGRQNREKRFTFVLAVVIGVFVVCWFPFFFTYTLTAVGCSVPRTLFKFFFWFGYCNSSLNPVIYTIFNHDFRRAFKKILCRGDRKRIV

Sigma 2 receptor [16] = assay: as §1; type: tissue-based; procedure, shortened: as §4
[17] = target: T7, Alpha-2B adrenergic receptor (Homo sapiens, UniProt P18089); assay: Compound is evaluated for binding affinity towards Alpha-2B adrenergic receptor using [3H]yohimbine
T7 sequence (P18089 whole entry): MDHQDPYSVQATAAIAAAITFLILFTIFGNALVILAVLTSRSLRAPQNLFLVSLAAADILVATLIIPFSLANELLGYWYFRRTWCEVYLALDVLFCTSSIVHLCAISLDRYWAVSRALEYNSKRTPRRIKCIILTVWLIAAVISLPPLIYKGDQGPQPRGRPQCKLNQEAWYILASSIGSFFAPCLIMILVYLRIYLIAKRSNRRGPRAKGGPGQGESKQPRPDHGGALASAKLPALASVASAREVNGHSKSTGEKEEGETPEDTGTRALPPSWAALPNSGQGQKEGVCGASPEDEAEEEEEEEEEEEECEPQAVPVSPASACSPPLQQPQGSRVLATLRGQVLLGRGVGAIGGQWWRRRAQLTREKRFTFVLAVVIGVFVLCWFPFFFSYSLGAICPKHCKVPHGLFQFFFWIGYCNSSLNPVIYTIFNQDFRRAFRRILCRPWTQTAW

D(2) dopamine receptor [18] = target: T4, D(2) dopamine receptor; assay: Compound is evaluated for binding affinity towards Dopamine receptor D2 using [3H]spiperone in CHO cells at 10 uM; type: cell-based
[19] = target: Sodium channel alpha subunits; brain (Types I, II, III) (Rattus norvegicus, UniProt P04775+P04774+P08104); assay: Displacement of [3H]batrachotoxin from rat brain sodium channel; type: tissue-based; procedure, shortened: as §2
[20] = target: Serotonin 1 (5-HT1) receptor (Rattus norvegicus, UniProt P28564+P30940+P19327+P28565); assay: Compound is evaluated for binding affinity towards 5-hydroxytryptamine 1 receptor using [3H]5-HT in rat brain cortex; type: tissue-based; procedure, shortened: as §4

T4 sequence (P14416 whole entry): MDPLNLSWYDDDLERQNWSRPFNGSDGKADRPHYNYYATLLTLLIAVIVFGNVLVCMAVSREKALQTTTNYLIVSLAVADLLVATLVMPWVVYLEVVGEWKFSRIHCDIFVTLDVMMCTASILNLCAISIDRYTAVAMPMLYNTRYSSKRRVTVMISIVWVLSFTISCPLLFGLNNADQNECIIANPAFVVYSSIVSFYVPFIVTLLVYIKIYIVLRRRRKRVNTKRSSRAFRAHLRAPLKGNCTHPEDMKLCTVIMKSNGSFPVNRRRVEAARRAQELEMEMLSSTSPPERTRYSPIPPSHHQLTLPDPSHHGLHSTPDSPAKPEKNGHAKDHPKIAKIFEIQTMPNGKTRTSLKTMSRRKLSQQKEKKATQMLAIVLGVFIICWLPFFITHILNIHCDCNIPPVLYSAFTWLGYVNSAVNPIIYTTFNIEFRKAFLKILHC
T2 sequence (P35462 whole entry): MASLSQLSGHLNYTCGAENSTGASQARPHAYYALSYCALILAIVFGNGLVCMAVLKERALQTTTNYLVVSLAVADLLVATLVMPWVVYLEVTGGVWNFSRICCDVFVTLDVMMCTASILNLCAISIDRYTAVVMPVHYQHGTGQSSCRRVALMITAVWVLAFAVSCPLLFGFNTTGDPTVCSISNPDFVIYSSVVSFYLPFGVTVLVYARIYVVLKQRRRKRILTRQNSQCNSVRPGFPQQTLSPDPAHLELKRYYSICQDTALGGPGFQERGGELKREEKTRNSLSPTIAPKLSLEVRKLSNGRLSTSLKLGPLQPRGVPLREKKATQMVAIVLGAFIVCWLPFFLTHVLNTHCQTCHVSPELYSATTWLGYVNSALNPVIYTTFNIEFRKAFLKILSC
Chain of Histamine H1 receptor (P31389 whole entry): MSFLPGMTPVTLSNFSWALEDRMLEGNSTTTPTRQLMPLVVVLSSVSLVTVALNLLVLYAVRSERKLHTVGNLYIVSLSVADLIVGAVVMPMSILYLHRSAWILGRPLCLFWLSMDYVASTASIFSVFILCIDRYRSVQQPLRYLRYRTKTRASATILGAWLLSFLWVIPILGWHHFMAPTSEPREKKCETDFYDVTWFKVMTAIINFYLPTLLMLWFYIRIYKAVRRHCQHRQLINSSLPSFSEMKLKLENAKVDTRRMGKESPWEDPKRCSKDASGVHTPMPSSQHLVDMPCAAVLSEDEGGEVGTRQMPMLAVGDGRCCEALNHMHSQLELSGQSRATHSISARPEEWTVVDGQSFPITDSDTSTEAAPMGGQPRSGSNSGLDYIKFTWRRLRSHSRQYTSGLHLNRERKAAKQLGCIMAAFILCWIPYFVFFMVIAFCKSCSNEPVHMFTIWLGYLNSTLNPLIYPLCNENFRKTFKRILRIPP

| Structure (SMILES) | Ki [2] [µM] | Ki (Histamine H1 receptor) [µM] | Ki [3] [µM] | Ratio [7] | Ki [8] [µM] | Ki [12] [µM] | Ki (D(2) dopamine receptor [13]) [µM] | also measured |
| --- | --- | --- | --- | --- | --- | --- | --- | --- |
| COc1ccccc1N1CCN(CC2CN=C3c4ccccc4NC(=O)N32)CC1 (stereo not drawn) | 0.00067 | 2.32 | 0.377 | 2820 | 0.00026 | 0.155 | 0.239 | inhibition (Sigma 2 receptor [1]): < 50%; Ki (D(3) dopamine receptor [4]): 0.985 µM; inhibition [5]: < 50%; inhibition [6]: < 50%; inhibition [9]: < 50%; inhibition [10]: < 50%; Ki (D(2) dopamine receptor [11]): 0.158 µM |
| COc1ccccc1N1CCN(CCn2c(=O)[nH]c3ccccc3c2=O)CC1 | 0.0011 | 0.685 | 0.18 | 6400 | 0.0005 | 0.016 | 0.132 | Ki (D(3) dopamine receptor [14]): 0.073 µM; Ki [15]: 1.81 µM; Ki (Sigma 2 receptor [16]): 2.5 µM; Ki [17]: 0.056 µM; Ki (D(2) dopamine receptor [18]): 0.032 µM; Ki [19]: 3.68 µM; Ki [20]: 1.51 µM |
